Test system: Fibroblast
Assay: Multiplex assay against human fibroblast
Format: toxicity, cell-based
How it was run: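 Imaging took place on a CQ1 microscope at 37°C and 5% CO2 once compound had been added to live cells stained at seeding with Hoechst33342, BioTracker Green Microtubule Cytoskeleton Dye, MitoTracker Red and Annexin V Alexa Fluor 680. CellPathfinder machine-learning gating classed cells as Hoechst high-intensity objects or normal cells, classed normal cells as having healthy, pyknosed or fragmented nuclei, and classed pyknosed cells as mitotic or apoptotic. Tubulin, mitochondrial-mass and membrane-permeability phenotypes are per cents of the healthy-nucleus cells.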

[1] = 12 h, 1 µM, compound concentration 1 uM, replicate 1
[2] = 12 h, 1 µM, compound concentration 1 uM, replicate 2
[3] = 12 h, 10 µM, compound concentration 10 uM, replicate 1
[4] = 12 h, 10 µM, compound concentration 10 uM, replicate 2
[5] = 24 h, 1 µM, compound concentration 1 uM, replicate 1
[6] = 24 h, 1 µM, compound concentration 1 uM, replicate 2
[7] = 24 h, 10 µM, compound concentration 10 uM, replicate 1
[8] = 24 h, 10 µM, compound concentration 10 uM, replicate 2
[9] = 48 h, 1 µM, compound concentration 1 uM, replicate 1
[10] = 48 h, 1 µM, compound concentration 1 uM, replicate 2
[11] = 48 h, 10 µM, compound concentration 10 uM, replicate 1
[12] = 48 h, 10 µM, compound concentration 10 uM, replicate 2

`CCOc1c2c(c(OCC)c3ncccc13)CN(c1ccc(CS(=O)(=O)NC(=O)Cc3ccccc3OC)cc1C)C2=O` was tested, and the “Population Apoptotic (%)” value [1] was 44%, the “Population Fragmented Nuclei (%)” value [1] was 15% and the “Population Healthy Nuclei (%)” value [1] was 68%. The “Population Hoechst High Intensity Objects (%)” value [1] was 0%, the “Population Membrane Permeable-Phenotype (%)” value [1] was 1% and the “Population Mitochondria Different-Phenotype (%)” value [1] was 3%. For the same compound, the “Population Mitotic Cells (%)” value [1] was 55%, the “Population Normal (%)” value [1] was 99% and the “Population Pyknosed Nuclei (%)” value [1] was 15%. For the same compound, the “Population Tubulin-Different-Phenotype (%)” value [1] was 23%, the “Total Cell Count” value [1] was 120 and the “Population Apoptotic (%)” value [2] was 38%. The “Population Fragmented Nuclei (%)” value [2] was 37%, the “Population Healthy Nuclei (%)” value [2] was 42% and the “Population Hoechst High Intensity Objects (%)” value [2] was 4%. The “Population Membrane Permeable-Phenotype (%)” value [2] was 8%, the “Population Mitochondria Different-Phenotype (%)” value [2] was 2% and the “Population Mitotic Cells (%)” value [2] was 61%. The “Population Normal (%)” value [2] was 95%, the “Population Pyknosed Nuclei (%)” value [2] was 19% and the “Population Tubulin-Different-Phenotype (%)” value [2] was 62%. For the same compound, the “Total Cell Count” value [2] was 111, the “Population Apoptotic (%)” value [3] was 35% and the “Population Fragmented Nuclei (%)” value [3] was 15%. For the same compound, the “Population Healthy Nuclei (%)” value [3] was 63%, the “Population Hoechst High Intensity Objects (%)” value [3] was 1% and the “Population Membrane Permeable-Phenotype (%)” value [3] was 1%. For the same compound, the “Population Mitochondria Different-Phenotype (%)” value [3] was 6%, the “Population Mitotic Cells (%)” value [3] was 64% and the “Population Normal (%)” value [3] was 98%. The “Population Pyknosed Nuclei (%)” value [3] was 21%, the “Population Tubulin-Different-Phenotype (%)” value [3] was 27% and the “Total Cell Count” value [3] was 161. The “Population Apoptotic (%)” value [4] was 21%, the “Population Fragmented Nuclei (%)” value [4] was 19% and the “Population Healthy Nuclei (%)” value [4] was 50%. The “Population Hoechst High Intensity Objects (%)” value [4] was 3%, the “Population Membrane Permeable-Phenotype (%)” value [4] was 7% and the “Population Mitochondria Different-Phenotype (%)” value [4] was 8%. The “Population Mitotic Cells (%)” value [4] was 78%, the “Population Normal (%)” value [4] was 96% and the “Population Pyknosed Nuclei (%)” value [4] was 29%. The “Population Tubulin-Different-Phenotype (%)” value [4] was 54%, the “Total Cell Count” value [4] was 146 and the “Population Apoptotic (%)” value [5] was 56%. The “Population Fragmented Nuclei (%)” value [5] was 13%, the “Population Healthy Nuclei (%)” value [5] was 67% and the “Population Hoechst High Intensity Objects (%)” value [5] was 3%. The “Population Membrane Permeable-Phenotype (%)” value [5] was 2%, the “Population Mitochondria Different-Phenotype (%)” value [5] was 3% and the “Population Mitotic Cells (%)” value [5] was 43%. The “Population Normal (%)” value [5] was 96%, the “Population Pyknosed Nuclei (%)” value [5] was 18% and the “Population Tubulin-Different-Phenotype (%)” value [5] was 23%. For the same compound, the “Total Cell Count” value [5] was 127, the “Population Apoptotic (%)” value [6] was 46% and the “Population Fragmented Nuclei (%)” value [6] was 37%. For the same compound, the “Population Healthy Nuclei (%)” value [6] was 32%, the “Population Hoechst High Intensity Objects (%)” value [6] was 2% and the “Population Membrane Permeable-Phenotype (%)” value [6] was 18%. For the same compound, the “Population Mitotic Cells (%)” value [6] was 53%, the “Population Normal (%)” value [6] was 97% and the “Population Pyknosed Nuclei (%)” value [6] was 29%. The “Population Tubulin-Different-Phenotype (%)” value [6] was 69%, the “Total Cell Count” value [6] was 104 and the “Population Apoptotic (%)” value [7] was 42%. For the same compound, the “Population Fragmented Nuclei (%)” value [7] was 17%, the “Population Healthy Nuclei (%)” value [7] was 66% and the “Population Hoechst High Intensity Objects (%)” value [7] was 3%. The “Population Membrane Permeable-Phenotype (%)” value [7] was 1%, the “Population Mitochondria Different-Phenotype (%)” value [7] was 2% and the “Population Mitotic Cells (%)” value [7] was 57%. The “Population Normal (%)” value [7] was 96%, the “Population Pyknosed Nuclei (%)” value [7] was 15% and the “Population Tubulin-Different-Phenotype (%)” value [7] was 19%. The “Total Cell Count” value [7] was 171, the “Population Fragmented Nuclei (%)” value [8] was 25% and the “Population Healthy Nuclei (%)” value [8] was 49%. The “Population Hoechst High Intensity Objects (%)” value [8] was 4%, the “Population Membrane Permeable-Phenotype (%)” value [8] was 5% and the “Population Normal (%)” value [8] was 95%. For the same compound, the “Population Pyknosed Nuclei (%)” value [8] was 25%, the “Population Tubulin-Different-Phenotype (%)” value [8] was 50% and the “Total Cell Count” value [8] was 142. The “Population Apoptotic (%)” value [9] was 57%, the “Population Fragmented Nuclei (%)” value [9] was 18% and the “Population Healthy Nuclei (%)” value [9] was 66%. For the same compound, the “Population Hoechst High Intensity Objects (%)” value [9] was 3%, the “Population Membrane Permeable-Phenotype (%)” value [9] was 1% and the “Population Mitochondria Different-Phenotype (%)” value [9] was 3%. The “Population Mitotic Cells (%)” value [9] was 42%, the “Population Normal (%)” value [9] was 96% and the “Population Pyknosed Nuclei (%)” value [9] was 15%. The “Population Tubulin-Different-Phenotype (%)” value [9] was 26%, the “Total Cell Count” value [9] was 128 and the “Population Apoptotic (%)” value [10] was 66%. For the same compound, the “Population Fragmented Nuclei (%)” value [10] was 47%, the “Population Healthy Nuclei (%)” value [10] was 40% and the “Population Hoechst High Intensity Objects (%)” value [10] was 5%. For the same compound, the “Population Membrane Permeable-Phenotype (%)” value [10] was 5%, the “Population Mitochondria Different-Phenotype (%)” value [10] was 7% and the “Population Mitotic Cells (%)” value [10] was 33%. For the same compound, the “Population Normal (%)” value [10] was 94%, the “Population Pyknosed Nuclei (%)” value [10] was 12% and the “Population Tubulin-Different-Phenotype (%)” value [10] was 72%. The “Total Cell Count” value [10] was 105, the “Population Apoptotic (%)” value [11] was 71% and the “Population Fragmented Nuclei (%)” value [11] was 16%. The “Population Healthy Nuclei (%)” value [11] was 63%, the “Population Hoechst High Intensity Objects (%)” value [11] was 7% and the “Population Membrane Permeable-Phenotype (%)” value [11] was 1%. For the same compound, the “Population Mitochondria Different-Phenotype (%)” value [11] was 2%, the “Population Mitotic Cells (%)” value [11] was 28% and the “Population Normal (%)” value [11] was 92%. The “Population Pyknosed Nuclei (%)” value [11] was 20%, the “Population Tubulin-Different-Phenotype (%)” value [11] was 20% and the “Total Cell Count” value [11] was 171. For the same compound, the “Population Apoptotic (%)” value [12] was 29%, the “Population Fragmented Nuclei (%)” value [12] was 34% and the “Population Healthy Nuclei (%)” value [12] was 45%. The “Population Hoechst High Intensity Objects (%)” value [12] was 9%, the “Population Membrane Permeable-Phenotype (%)” value [12] was 7% and the “Population Mitochondria Different-Phenotype (%)” value [12] was 5%. The “Population Mitotic Cells (%)” value [12] was 70%, the “Population Normal (%)” value [12] was 90% and the “Population Tubulin-Different-Phenotype (%)” value [12] was 51%. The “Total Cell Count” value [12] was 131.

From ChEMBL document CHEMBL5058577, “EUbOPEN Chemogenomics Library 2 (Multiplex)” (2022)
